The source made the active and inactive calls. The calls are words filed in the database; no cut-off is given here.
Tests used:
[1] = AUC (0 to t) in ICR mouse at 5 mg/kg, iv; type: ADME, organism-based; parameters: dose 5 mg/kg, route intravenous; settings: plasma
How it was run: (§1)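 ICR mice given drug intravenously at 5 mg/kg or orally at 10 mg/kg. Parameters are taken from the plasma concentration–time profile: AUC(0–t), AUC(0–∞), MRT, Cmax and bioavailability.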

[2] = AUC (0 to infinity) in ICR mouse at 5 mg/kg, iv; type: ADME, organism-based; parameters: time infinity, dose 5 mg/kg, route intravenous; settings: plasma; how it was run: as §1
[3] = Mean residence time (0 to infinity) in ICR mouse at 5 mg/kg, iv; type: ADME, organism-based; parameters: dose 5 mg/kg, route intravenous; settings: in vivo; how it was run: as §1
[4] = Tmax in ICR mouse at 5 mg/kg, iv; type: ADME, organism-based; parameters: dose 5 mg/kg, route intravenous; settings: in vivo
[5] = Cmax in ICR mouse at 5 mg/kg, iv; type: ADME, organism-based; parameters: dose 5 mg/kg, route intravenous; settings: in vivo; how it was run: as §1
[6] = AUC (0 to t) in ICR mouse at 10 mg/kg, po; type: ADME, organism-based; parameters: dose 10 mg/kg, route oral; settings: plasma; how it was run: as §1
[7] = AUC (0 to infinity) in ICR mouse at 10 mg/kg, po; type: ADME, organism-based; parameters: time infinity, dose 10 mg/kg, route oral; settings: plasma; how it was run: as §1
[8] = Mean residence time (0 to infinity) in ICR mouse at 10 mg/kg, po; type: ADME, organism-based; parameters: dose 10 mg/kg, route oral; settings: in vivo; how it was run: as §1
[9] = Tmax in ICR mouse at 10 mg/kg, po; type: ADME, organism-based; parameters: dose 10 mg/kg, route oral; settings: in vivo
[10] = Cmax in ICR mouse at 10 mg/kg, po; type: ADME, organism-based; parameters: dose 10 mg/kg, route oral; settings: in vivo; how it was run: as §1
[11] = Oral bioavailability ICR mouse at 10 mg/kg; type: ADME, organism-based; settings: in vivo; how it was run: as §1
Rattus norvegicus = assay: Antiinflammatory activity in Wistar albino rat assessed as inhibition of carrageenan-induced paw edema at 30 mg/kg intragastrically administered 1 hr before carrageenan challenge measured after 1 to 24 hrs post carrageenan challenge by plethysmometer; type: functional, organism-based
How it was run: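 Male Wistar albino rats, 140–160 g, eight per group, dosed i.g. as a suspension in 0.5% CMC; controls get 0.5% CMC only. 1 h later, 0.1 ml of 0.1% carrageenan in 0.9% NaCl is injected into the sub-plantar region of the right hind paw. Paw volume is read by plethysmometer hourly to 6 h and at 24 h. Inhibition (%) = (Vc − Vt)/Vc × 100 on mean volume increase; mean ± SEM.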

[12] = Plasma concentration in ICR mouse at 5 mg/kg, iv after 0.083 hrs by HPLC/MS/MS analysis; type: ADME, organism-based; parameters: dose 5 mg/kg, route intravenous
[13] = Plasma concentration in ICR mouse at 5 mg/kg, iv after 0.25 hrs by HPLC/MS/MS analysis; type: ADME, organism-based; parameters: dose 5 mg/kg, route intravenous
[14] = Plasma concentration in ICR mouse at 5 mg/kg, iv after 0.5 hrs by HPLC/MS/MS analysis; type: ADME, organism-based; parameters: dose 5 mg/kg, route intravenous
[15] = Plasma concentration in ICR mouse at 5 mg/kg, iv after 1 hr by HPLC/MS/MS analysis; type: ADME, organism-based; parameters: dose 5 mg/kg, route intravenous
[16] = Plasma concentration in ICR mouse at 5 mg/kg, iv after 2 hrs by HPLC/MS/MS analysis; type: ADME, organism-based; parameters: dose 5 mg/kg, route intravenous
[17] = Plasma concentration in ICR mouse at 5 mg/kg, iv after 4 hrs by HPLC/MS/MS analysis; type: ADME, organism-based; parameters: dose 5 mg/kg, route intravenous
[18] = Plasma concentration in ICR mouse at 5 mg/kg, iv after 8 hrs by HPLC/MS/MS analysis; type: ADME, organism-based; parameters: dose 5 mg/kg, route intravenous
[19] = Plasma concentration in ICR mouse at 10 mg/kg, po after 0.083 hrs by HPLC/MS/MS analysis; type: ADME, organism-based; parameters: dose 10 mg/kg, route oral
[20] = Plasma concentration in ICR mouse at 10 mg/kg, po after 0.25 hrs by HPLC/MS/MS analysis; type: ADME, organism-based; parameters: dose 10 mg/kg, route oral
[21] = Plasma concentration in ICR mouse at 10 mg/kg, po after 0.5 hrs by HPLC/MS/MS analysis; type: ADME, organism-based; parameters: dose 10 mg/kg, route oral
[22] = Plasma concentration in ICR mouse at 10 mg/kg, po after 1 hr by HPLC/MS/MS analysis; type: ADME, organism-based; parameters: dose 10 mg/kg, route oral
[23] = Plasma concentration in ICR mouse at 10 mg/kg, po after 2 hrs by HPLC/MS/MS analysis; type: ADME, organism-based; parameters: dose 10 mg/kg, route oral
[24] = Plasma concentration in ICR mouse at 10 mg/kg, po after 4 hrs by HPLC/MS/MS analysis; type: ADME, organism-based; parameters: dose 10 mg/kg, route oral
[25] = Plasma concentration in ICR mouse at 10 mg/kg, po after 6 hrs by HPLC/MS/MS analysis; type: ADME, organism-based; parameters: dose 10 mg/kg, route oral
[26] = Plasma concentration in ICR mouse at 10 mg/kg, po after 8 hrs by HPLC/MS/MS analysis; type: ADME, organism-based; parameters: dose 10 mg/kg, route oral
[27] = Drug level in ICR mouse brain at 5 mg/kg, iv after 0.083 hrs by HPLC/MS/MS analysis; type: ADME, organism-based; parameters: dose 5 mg/kg, route intravenous; settings: read-out: Drug uptake
[28] = Drug level in ICR mouse brain at 5 mg/kg, iv after 0.25 hrs by HPLC/MS/MS analysis; type: ADME, organism-based; parameters: dose 5 mg/kg, route intravenous; settings: read-out: Drug uptake
[29] = Drug level in ICR mouse brain at 5 mg/kg, iv after 0.5 hrs by HPLC/MS/MS analysis; type: ADME, organism-based; parameters: dose 5 mg/kg, route intravenous; settings: read-out: Drug uptake
[30] = Drug level in ICR mouse brain at 5 mg/kg, iv after 1 hr by HPLC/MS/MS analysis; type: ADME, organism-based; parameters: dose 5 mg/kg, route intravenous; settings: read-out: Drug uptake
[31] = Drug level in ICR mouse brain at 5 mg/kg, iv after 2 hrs by HPLC/MS/MS analysis; type: ADME, organism-based; parameters: dose 5 mg/kg, route intravenous; settings: read-out: Drug uptake
[32] = Drug level in ICR mouse brain at 10 mg/kg, po after 0.083 hrs by HPLC/MS/MS analysis; type: ADME, organism-based; parameters: dose 10 mg/kg, route oral; settings: read-out: Drug uptake
[33] = Drug level in ICR mouse brain at 10 mg/kg, po after 0.25 hrs by HPLC/MS/MS analysis; type: ADME, organism-based; parameters: dose 10 mg/kg, route oral; settings: read-out: Drug uptake
[34] = Drug level in ICR mouse brain at 10 mg/kg, po after 0.5 hrs by HPLC/MS/MS analysis; type: ADME, organism-based; parameters: dose 10 mg/kg, route oral; settings: read-out: Drug uptake
[35] = Drug level in ICR mouse brain at 10 mg/kg, po after 1 hr by HPLC/MS/MS analysis; type: ADME, organism-based; parameters: dose 10 mg/kg, route oral; settings: read-out: Drug uptake
[36] = Drug level in ICR mouse brain at 10 mg/kg, po after 2 hrs by HPLC/MS/MS analysis; type: ADME, organism-based; parameters: dose 10 mg/kg, route oral; settings: read-out: Drug uptake
[37] = Drug level in ICR mouse brain at 10 mg/kg, po after 4 hrs by HPLC/MS/MS analysis; type: ADME, organism-based; parameters: dose 10 mg/kg, route oral; settings: read-out: Drug uptake
Nucleic Acid [38] = assay: Ratio of drug level in brain to plasma in ICR mouse at 5 mg/kg, iv after 0.083 hrs by HPLC/MS/MS analysis; type: ADME, organism-based; parameters: dose 5 mg/kg, route intravenous
Nucleic Acid [39] = assay: Ratio of drug level in brain to plasma in ICR mouse at 5 mg/kg, iv after 0.25 hrs by HPLC/MS/MS analysis; type: ADME, organism-based; parameters: dose 5 mg/kg, route intravenous
Nucleic Acid [40] = assay: Ratio of drug level in brain to plasma in ICR mouse at 5 mg/kg, iv after 0.5 hrs by HPLC/MS/MS analysis; type: ADME, organism-based; parameters: dose 5 mg/kg, route intravenous
Nucleic Acid [41] = assay: Ratio of drug level in brain to plasma in ICR mouse at 5 mg/kg, iv after 2 hrs by HPLC/MS/MS analysis; type: ADME, organism-based; parameters: dose 5 mg/kg, route intravenous
Nucleic Acid [42] = assay: Ratio of drug level in brain to plasma in ICR mouse at 10 mg/kg, po after 0.25 hrs by HPLC/MS/MS analysis; type: ADME, organism-based; parameters: dose 10 mg/kg, route oral
Nucleic Acid [43] = assay: Ratio of drug level in brain to plasma in ICR mouse at 10 mg/kg, po after 0.5 hrs by HPLC/MS/MS analysis; type: ADME, organism-based; parameters: dose 10 mg/kg, route oral
Nucleic Acid [44] = assay: Ratio of drug level in brain to plasma in ICR mouse at 10 mg/kg, po after 1 hr by HPLC/MS/MS analysis; type: ADME, organism-based; parameters: dose 10 mg/kg, route oral

For `CC(C)Cc1ccc([C@H](CF)C(=O)O)cc1`, the AUC(0-t) [1] was 23300 ng·h/mL, the AUC(0-inf) [2] was 23300 ng·h/mL and the MRT inf [3] was 49.8 min. It also gave a Tmax [4] of 4.8 min, a Cmax [5] of 31600 ng/mL and an AUC(0-t) [6] of 50200 ng·h/mL. For the same compound, the AUC(0-inf) [7] was 50200 ng·h/mL, the MRT inf [8] was 57 min and the Tmax [9] was 15 min. The Cmax [10] was 42100 ng/mL, the bioavailability [11] was 108% and the inhibition (Rattus norvegicus) was “Active”. It also gave a concentration at 0.083 h [12] of 31600 ng/mL, a concentration at 0.25 h [13] of 18000 ng/mL and a concentration at 0.5 h [14] of 13700 ng/mL. The concentration at 1 h [15] was 6160 ng/mL, the concentration at 2 h [16] was 2240 ng/mL and the concentration at 4 h [17] was 206 ng/mL. The concentration at 8 h [18] was 45.3 ng/mL, the concentration at 0.083 h [19] was 41800 ng/mL and the concentration at 0.25 h [20] was 42100 ng/mL. It also gave a concentration at 0.5 h [21] of 28500 ng/mL, a concentration at 1 h [22] of 20900 ng/mL and a concentration at 2 h [23] of 5310 ng/mL. It also gave a concentration at 4 h [24] of 792 ng/mL, a concentration at 6 h [25] of 102 ng/mL and a concentration at 8 h [26] of 42.4 ng/mL. For the same compound, the concentration at 0.083 h [27] was 982 ng/g, the concentration at 0.25 h [28] was 759 ng/g and the concentration at 0.5 h [29] was 523 ng/g. For the same compound, the concentration at 1 h [30] was 232 ng/g, the concentration at 2 h [31] was 64.9 ng/g and the concentration at 0.083 h [32] was 1160 ng/g. It also gave a concentration at 0.25 h [33] of 1270 ng/g, a concentration at 0.5 h [34] of 950 ng/g and a concentration at 1 h [35] of 516 ng/g. The concentration at 2 h [36] was 162 ng/g, the concentration at 4 h [37] was 24.7 ng/g and the BPR (Nucleic Acid [38]) was 0.031 mL/g. For the same compound, the BPR (Nucleic Acid [39]) was 0.042 mL/g, the BPR (Nucleic Acid [40]) was 0.038 mL/g and the BPR (Nucleic Acid [41]) was 0.032 mL/g. The BPR (Nucleic Acid [42]) was 0.03 mL/g, the BPR (Nucleic Acid [43]) was 0.035 mL/g and the BPR (Nucleic Acid [44]) was 0.025 mL/g.
